What was measured:
[1] = target: Thioredoxin reductase (Homo sapiens, UniProt Q16881+Q9NNW7+Q86VQ6); assay: Inhibition of thioredoxin reductase in human A549 cells assessed as enzyme activity at 24 µM after 24 hrs by DTNB assay relative to untreated control; set-up: scale not given: the % may be the effect or the level left
[2] = tested on: A549; assay: Effect on glutathione S-transferase expression in human A549 cells assessed as transcript level at 5 nM after 24 hrs by RT-qPCR analysis relative to untreated control; assay type: functional; details: in the assay text read “5 µM” for “5 nM”
Summary of the method: (§1)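 A549 cells are seeded at 2.5 × 10^5 per 25-cm2 well. At 40–45% confluence they are treated for 24 h with 166 or 662 μM, 158 or 315 μM, or 5 or 24 μM compound; controls receive <5% DMSO. Total RNA is DNase-treated and qRT-PCR is run in quadruplicate. Values are normalized to GAPDH and given as % of untreated control.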

[3] = tested on: Plasmodium falciparum; assay: Downregulation of gamma-glutamylcysteine synthetase mRNA level in Plasmodium falciparum 3D7 trophozoites at 126 nM after 18 hrs by RT-qPCR analysis relative to untreated control; assay type: functional
Summary of the method: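 P. falciparum 3D7 trophozoites are exposed to 126 nM compound for 12, 15 or 18 h, then harvested by saponin lysis at 37°C. RNA is extracted and reverse-transcribed, and transcripts are quantified by real-time PCR in quadruplicate. Analysis uses ΔΔCT with 18S rRNA as reference (LDH also checked), expressed as % of untreated control.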

[4] = tested on: A549; assay: Inhibition of glutathione S-transferase in human A549 cells assessed as enzyme activity at 5 µM after 24 hrs relative to untreated control; set-up: scale not given: the % may be the effect or the level left
[5] = tested on: Plasmodium berghei; assay: Antimalarial activity against Plasmodium berghei infected in mouse assessed as reduction in parasite load at 10 mg/kg for 4 days treated postinfection measured on day 4; assay type: functional; set-up: scale not given: the % may be the effect or the level left
Summary of the method: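 Murine Plasmodium berghei infection model. Compound given subcutaneously at 10 mg/kg for 4 days after infection, 13 treated mice and 13 controls. Parasitemia is compared with untreated controls, with significance by Fisher's exact test.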

[6] = tested on: A549; assay: Effect on thioredoxin reductase expression in human A549 cells assessed as transcript level at 662 nM after 24 hrs by RT-qPCR analysis relative to untreated control; assay type: functional; details: in the assay text read “662 uM” for “662 nM”
Summary of the method: as §1

[7] = tested on: Plasmodium falciparum; assay: Antiplasmodial activity against chloroquine-resistant Plasmodium falciparum K1 in presence of pyrimethamine; assay type: functional
[8] = tested on: A549; assay: Effect on thioredoxin reductase expression in human A549 cells assessed as transcript level at 158 nM after 24 hrs by RT-qPCR analysis relative to untreated control; assay type: functional; details: in the assay text read “158 µM” for “158 nM”
Summary of the method: as §1

Which Activity [1] does the source give for `O=c1oc2c(O)c(O)c(O)c3c(=O)oc4c(O)c(O)c(O)c1c4c23` [CORULEOELLAGIC ACID] here?
Its Activity is 45%.

What about the Activity [2] of the same compound?
Its Activity is 68%.

And the Activity [3]?
Its Activity is 25%.

And the Activity [4]?
Its Activity is 101%.

And the Activity [5]?
Its Activity is 84%.

With `O=c1oc2c(O)c(O)cc3c(=O)oc4c(O)c(O)cc1c4c23` [ELLAGIC ACID] as the compound, how does the Activity [6] read?
The Activity was 131%.

And the FIC50 [7]?
The FIC50 was 1.

How did the Activity [8] turn out when `O=c1oc2c(O)c(O)c(O)c3c(=O)oc4c(O)c(O)cc1c4c23` [FLAVELLAGIC ACID] was run?
The Activity was 97%.
